According to PubChem BioAssay:
Activity calls are given as the source filed them.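 The calls were made as follows, unless noted: active = inhibition above 20% together with a positive visual image hit; inconclusive = visual image hit but inhibition not above 20%; inactive = no visual image hit.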

Columns and labels:
[1] = inhibitors of TNFa-induced NFkB p65 translocation, primary screen, imaging, HUVEC, MLSMR starter and 10KST1 sets (AID 438); details: HUVEC TNFa-induced p65 nuclear translocation; cell count: measured here: nuclei count (cytotoxicity indicator), at 2.08 µM; inhibition: at 2 µM, stronger effect = higher value, 0% TNFa-plus-vehicle, 100% no-TNFa wells;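 also: compound added about 3h40 before a 20 min TNFalpha stimulation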;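 as to inhibition: signal is the nuclear over cytoplasmic p65 intensity ratio per well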
[2] = inhibitors of mutant huntingtin aggregation, primary screen, imaging, exon1htt(103Q)mCFP cells, high-content imaging (AID 483;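 active = visual image review flags a hit and inhibition of aggregation exceeds 20%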;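 also: compound exposure lasted 3 days before fixation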;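 as to nuclei count: percent of the per-plate median nuclei count of sample wells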); details: exon1htt(103Q)mCFP cell line, aggregate imaging, at 2 µM; inhibition of aggregation: stronger effect = higher value; nuclei count: measured here: cell count, toxicity
[3] = inhibitors of E-selectin induction by TNFa, primary screen, imaging, HUVEC, immunofluorescence, MLSMR starter and 10KST1 sets (AID 487;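 active = visually confirmed hit in the image check and inhibition above 20%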;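 as to inhibition: signal is fraction of cell area covered by stained E-selectin grains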;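 as to nuclei count: 100% = median nuclei count of all wells on the same plate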); details: HUVEC TNFalpha-induced E-selectin immunofluorescence imaging, at 2 µM; inhibition: stronger effect = higher value; nuclei count: measured here: cell number, toxicity
[4] = biological target: Voltage-gated potassium channel subunit beta-2 (Rattus norvegicus) (UniProt P62483); test: KvBeta enzyme negative modulators, primary screen, biochemical, NADPH fluorescence (AID 622;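 active = fluorescence slope higher than the sample average by over 3 SD, cut at about -0.22 in these data, passing the limit was not always enough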;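 also: slope of raw intensity against log time taken from 70 to 1610 s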); details: recombinant KvBeta, 4-cyanobenzaldehyde reduction, at 10 µM, stronger effect = higher value
Sequence of Voltage-gated potassium channel subunit beta-2 (Rattus norvegicus) (P62483 whole entry, looked up): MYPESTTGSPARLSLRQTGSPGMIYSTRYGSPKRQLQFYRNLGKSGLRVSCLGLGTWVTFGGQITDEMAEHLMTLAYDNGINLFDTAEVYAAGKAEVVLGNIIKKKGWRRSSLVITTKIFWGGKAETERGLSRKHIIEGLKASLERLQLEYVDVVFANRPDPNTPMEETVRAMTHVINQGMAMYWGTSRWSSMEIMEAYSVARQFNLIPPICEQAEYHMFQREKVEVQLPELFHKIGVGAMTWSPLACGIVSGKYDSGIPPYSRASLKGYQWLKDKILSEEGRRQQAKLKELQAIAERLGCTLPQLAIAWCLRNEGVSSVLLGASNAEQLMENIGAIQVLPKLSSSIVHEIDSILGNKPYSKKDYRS

[5] = biological target: Voltage-gated potassium channel subunit beta-2 (Rattus norvegicus) (UniProt P62483); test: KvBeta positive modulators, primary screen, biochemical, NADPH fluorescence (AID 623;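 active = NADPH fluorescence slope more negative than the mean of all samples by about 3 SD, 99.7% confidence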;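 also: fluorescence intensity change per second fitted from 20 to 320 s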); details: Recombinant KvBeta, NADPH fluorescence decrease slope, 10 min; at 10 µM; stronger effect = lower value
[6] = biological target: Muscarinic acetylcholine receptor M4 (Homo sapiens) (UniProt P08173); test: compounds altering M4/GIRK thallium flux, either direction, primary screen, M4 allosteric agonist project, cell-based, HEK293 M4/GIRK, BTC-AM (AID 625;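 active = fluorescence slope after compound addition differing from the mean of all tested samples at 99.7% confidence, mostly higher but some lower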;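 also: thallium influx through GIRK channels coupled to M4 in HEK293 cells with BTC-AM dye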); details: at 10 µM, actives lie on both sides
Sequence of Muscarinic acetylcholine receptor M4 (Homo sapiens) (P08173 whole entry, looked up): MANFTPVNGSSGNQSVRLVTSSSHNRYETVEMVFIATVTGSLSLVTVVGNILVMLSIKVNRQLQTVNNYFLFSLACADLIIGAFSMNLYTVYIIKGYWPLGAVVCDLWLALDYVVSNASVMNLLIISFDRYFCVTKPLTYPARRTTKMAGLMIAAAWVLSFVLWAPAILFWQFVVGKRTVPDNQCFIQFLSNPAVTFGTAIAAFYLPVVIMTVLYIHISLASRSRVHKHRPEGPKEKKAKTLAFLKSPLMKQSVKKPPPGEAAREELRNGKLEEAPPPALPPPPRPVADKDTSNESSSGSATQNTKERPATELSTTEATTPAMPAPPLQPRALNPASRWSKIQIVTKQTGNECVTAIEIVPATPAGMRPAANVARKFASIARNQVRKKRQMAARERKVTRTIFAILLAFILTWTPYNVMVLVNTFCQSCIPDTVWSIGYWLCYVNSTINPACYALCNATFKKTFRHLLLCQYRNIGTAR
Method in brief: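 Material: M4/GIRK1/GIRK2 stable HEK293 cell line. Medium: pH 7.3 thallium assay buffer. Dosing: single compound concentration, 10 µM final. Schedule: 1 h dye loading, 2 min kinetic read. Measured by: kinetic fluorescence with BTC-AM dye. Read-out: post-addition slope, 15–24 s, of baseline-normalized fluorescence. Benchmarks: carbachol and DMSO controls.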

[7] = inhibitors of Sendai virus-induced IRF3 signaling, primary screen, TLR/RLR signaling modifier project, cell-based, Sendai virus stimulus, luciferase, 10K MLSCN set (AID 602276;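 active = inhibition at or above 50% at 10 µM; inactive = inhibition below 50%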;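 also: firefly luciferase from ISG56 promoter only with Renilla not read in this screen; 0% = Sendai virus plus DMSO and 100% = medium plus DMSO without virus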); details: HEK293 RL24 IRF3 luciferase reporter, at 10 µM, stronger effect = higher value
[8] = inhibitors of poly I:C-induced TLR3 signaling, primary screen, cell-based, poly I:C stimulus, luciferase, 10K MLSCN set (AID 602277;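 active = inhibition of the reporter signal at or above 50%; inactive = inhibition below 50%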); details: HEK293-TLR3 RL24 IRF3 luciferase reporter, at 10 µM, stronger effect = higher value

| SMILES | cell count [1] | inhibition [1] | inhibition of aggregation [2] | nuclei count [2] [%] | inhibition [3] | nuclei count [3] [%] | fluorescence slope [4] | NADPH fluorescence slope [5] | fluorescence slope [6] | inhibition [7] | inhibition [8] |
| --- | --- | --- | --- | --- | --- | --- | --- | --- | --- | --- | --- |
| CCCCn1c(SCc2cccnc2)nc2c1c(=O)n(C)c(=O)n2C | 502 | -7.2% (inactive) | 27.2% (inactive) | 90.8 | -15.9% (inactive) | 198 | -0.511 (inactive) | -3.3e-05 (inactive) | 0.00468 (inactive) | -4.82% (inactive) | 0.323% (inactive) |
| O=C(CN1C(=O)C2CC=C(Cl)CC2C1=O)Nc1ccc(C(=O)O)cc1 (stereo not drawn) | 442 | 3.4% (inactive) | 10.1% (inactive) | 110 | -205% (inactive) | 122 | -0.569 (inactive) | -7.9e-05 (inactive) | 0.00409 (inactive) | 19.2% (inactive) | 20.6% (inactive) |
| Cc1ccc(C)c(-n2c(Cc3cc(=O)[nH]c(=O)[nH]3)nnc2SCC(=O)NCc2ccco2)c1 | 254 | -4.3% (inactive) | -32.9% (inactive) | 74.4 | 65.5% (active) | 64 | -0.549 (inactive) | -6.1e-05 (inactive) | 0.00457 (inactive) | -2% (inactive) | 5.02% (inactive) |
| N#CCSc1nc2c(c(C3CC=CCC3)c1C#N)CCC2 (stereo not drawn) | 436 | 8% (inactive) | -9.6% (inactive) | 100 | -44.5% (inactive) | 112 | -0.552 (inactive) | -1.6e-05 (inactive) | 0.00409 (inactive) | -0.626% (inactive) | 27.7% (inactive) |
| CCC(Sc1nc2n[nH]c(C)c2c(=N)n1-c1cc(Cl)ccc1C)C(=O)N1CCOCC1 (stereo not drawn) | 338 | -2.1% (inactive) | 11.8% (inactive) | 97.6 | -273% (inactive) | 108 | -0.593 (inactive) | -1.6e-05 (inactive) | 0.00508 (inactive) | -6.83% (inactive) | 10% (inactive) |
| CC(c1ccccc1)N1C(=O)c2ccc(C(=O)NCc3ccco3)cc2C1=O (stereo not drawn) | 710 | 6.3% (inactive) | -0.8% (inactive) | 107 | 23.2% (inactive) | 93.8 | -0.46 (inactive) | -2.6e-05 (inactive) | 0.00569 (inactive) | -11.4% (inactive) | 51.6% (active) |
| CCOc1ccccc1NC(=O)N1CCCC1C(=O)Nc1nnc(CC)s1 (stereo not drawn) | 599 | -0.7% (inactive) | -35.9% (inactive) | 63.6 | -86% (inactive) | 98.7 | -0.296 (inactive) | -3.1e-05 (inactive) | 0.00525 (inactive) | 1.66% (inactive) | 12.7% (inactive) |
| COc1ccc(-n2c(SCCC(=O)O)nnc2-c2ccncc2)cc1 | 359 | -6.2% (inactive) | -2.3% (inactive) | 98.2 | -27.4% (inactive) | 127 | -0.56 (inactive) | 4e-06 (inactive) | 0.00569 (inactive) | 18% (inactive) | 36.6% (inactive) |
| Cc1cc(NCCCn2ccnc2)n2c(nc3ccccc32)c1C#N | 276 | -23.5% (inactive) | 17.7% (inactive) | 70.2 | 16.6% (inactive) | 80.2 | -0.501 (inactive) | 2e-06 (inactive) | 0.00606 (inactive) | -6.75% (inactive) | -0.197% (inactive) |
| COC(=O)c1cc(NS(=O)(=O)c2ccc3c(c2)CCC(=O)N3)cc(C(=O)OC)c1 | 384 | -2.9% (inactive) | -24.1% (inactive) | 108 | -255% (inactive) | 115 | -0.464 (inactive) | 2.6e-05 (inactive) | 0.00663 (inactive) | -11.6% (inactive) | 79.6% (active) |
| COCCn1cc(C(=O)NCCCN2CCC(C)CC2)c2c3ccccc3n(C)c2c1=O | 493 | 2.1% (inactive) | -2.6% (inactive) | 110 | -38.5% (inactive) | 115 | -0.562 (inactive) | -5.2e-05 (inactive) | 0.00626 (inactive) | 0.372% (inactive) | 16.6% (inactive) |
| COC(=O)c1ccc(NC(=O)CN2C(=O)CSC2=O)cc1 | 454 | 3.1% (inactive) | -17.9% (inactive) | 113 | -41% (inactive) | 109 | -0.404 (inactive) | -3e-05 (inactive) | 0.00594 (inactive) | 7.22% (inactive) | 10.7% (inactive) |
| O=C(Nc1ccc(S(=O)(=O)NC2CCCC2)cc1)c1cnccn1 | 288 | 1.5% (inactive) | 0.6% (inactive) | 97.1 | -54% (inactive) | 117 | -0.543 (inactive) | -1.1e-05 (inactive) | 0.00448 (inactive) | 10.3% (inactive) | 11.7% (inactive) |
| O=C(Nc1ccccc1N1CCN(C(=O)c2ccc(Cl)cc2)CC1)c1cc2ccccc2o1 | 424 | 0% (inactive) | -5.5% (inactive) | 101 | -108% (inactive) | 104 | -0.549 (inactive) | -6.3e-06 (inactive) | 0.00626 (inactive) | 1.02% (inactive) | 17% (inactive) |
| CCC(C)(C)n1nnnc1C(c1ccccc1OC)N1CCSCC1 (stereo not drawn) | 252 | -16.3% (inactive) | 6.6% (inactive) | 106 | 32.4% (inactive) | 53.7 | -0.555 (inactive) | -4.3e-05 (inactive) | 0.00476 (inactive) | 6.1% (inactive) | 23.7% (inactive) |
| CN1CC[n+]2cnc3ccccc3c21 | 600 | 1.2% (inactive) | -17.8% (inactive) | 103 | -9.4% (inactive) | 122 | -0.585 (inactive) | -8.5e-05 (inactive) | 0.00403 (inactive) | 16.8% (inactive) | 19.3% (inactive) |
| COCCn1c(NCc2ccc(C)cc2)nc2c1c(=O)[nH]c(=O)n2C | 848 | 6.8% (inactive) | 29.4% (inactive) | 91.9 | 9.9% (inactive) | 110 | -0.543 (inactive) | -2.1e-05 (inactive) | 0.00577 (inactive) | 7.9% (inactive) | 13.3% (inactive) |
| O=C1CCCc2c1cc(C(=O)NCc1ccco1)c(=O)n2-c1ccc(Cl)cc1 | 220 | 0.8% (inactive) | 5.3% (inactive) | 91.5 | 37.1% (inactive) | 80 | -0.52 (inactive) | -5.7e-05 (inactive) | 0.0047 (inactive) | 10.8% (inactive) | 3.62% (inactive) |
| CCOc1cccc(Oc2ccc(C(F)(F)F)cn2)c1 | 664 | -8% (inactive) | -17.4% (inactive) | 120 | 8.4% (inactive) | 97.3 | -0.526 (inactive) | 1.7e-05 (inactive) | 0.00424 (inactive) | 5.91% (inactive) | 3.43% (inactive) |
| COc1ccc(CCNC(=O)c2cc(-c3cc(C)c(C)cc3O)n[nH]2)cc1OC | 434 | 2.8% (inactive) | 8.6% (inactive) | 88.9 | -83.7% (inactive) | 145 | -0.444 (inactive) | -0.000364 (inactive) | 0.00555 (inactive) | 9.16% (inactive) | 9.05% (inactive) |
| O=C(NC1CCCC1)c1c[nH]c2ccc(F)cc2c1=O | 442 | -4% (inactive) | -14.3% (inactive) | 118 | -16% (inactive) | 104 | -0.266 (inactive) | -1.4e-05 (inactive) | 0.00803 (inactive) | -2.78% (inactive) | -20.3% (inactive) |
| CN(C(=O)c1ccncc1)C1CC(C)(C)N(O)C(C)(C)C1 | 344 | 2.8% (inactive) | -9.8% (inactive) | 103 | -67.4% (inactive) | 119 | -0.592 (inactive) | -2.2e-05 (inactive) | 0.00587 (inactive) | -0.539% (inactive) | 8.86% (inactive) |
| CCN(CC)CC(=O)Nc1ccc(-c2nc3cc(NC(=O)CN(CC)CC)ccc3o2)cc1 | 621 | 4.9% (inactive) | -13.9% (inactive) | 102 | 41.6% (inactive) | 100 | -0.0978 (inactive) | -3.8e-06 (inactive) | 0.00522 (inactive) | -12.5% (inactive) | 92.9% (active) |
| COc1ccc(OC(C)C(=O)N2CCN(c3ccccn3)CC2)cc1 (stereo not drawn) | 395 | 7.5% (inactive) | 3% (inactive) | 103 | -90.1% (inactive) | 115 | -0.447 (inactive) | -3.5e-05 (inactive) | 0.0048 (inactive) | 21.5% (inactive) | 18% (inactive) |
| COc1ccccc1C(=O)NCCc1nc2ccccc2n1C | 564 | -11.3% (inactive) | -5.2% (inactive) | 113 | 15.5% (inactive) | 101 | -0.294 (inactive) | -2.3e-05 (inactive) | 0.00691 (inactive) | -9.79% (inactive) | -4.78% (inactive) |
| COc1cc(NC(=O)c2ccc(COCC(F)(F)F)o2)cc(OC)c1OC | 753 | -11.9% (inactive) | -25% (inactive) | 116 | -71% (inactive) | 118 | -0.553 (inactive) | -4.6e-05 (inactive) | 0.00529 (inactive) | 15.8% (inactive) | 24.7% (inactive) |
| CCOc1ccc(NC(=O)CN2CCN(CC(=O)Nc3ccc(F)c(F)c3)CC2)cc1 | 409 | 3.1% (inactive) | -0.9% (inactive) | 105 | -60.2% (inactive) | 99.8 | -0.435 (inactive) | 4.4e-05 (inactive) | 0.00651 (inactive) | 12.5% (inactive) | 23% (inactive) |
| O=C(O)CSc1ccc2ccccc2n1 | 418 | 3.6% (inactive) | 1.4% (inactive) | 106 | 15.7% (inactive) | 102 | -0.525 (inactive) | -3.7e-05 (inactive) | 0.00444 (inactive) | 19% (inactive) | 23.8% (inactive) |
